The results in this text go back to ChEMBL document CHEMBL1687720 (Antimicrob Agents Chemother, 2009).

Calls of active or inactive are those of the source. The rule behind the calls is not given here.

For data set [1], the system named is A549. Description: Inhibition of glutathione peroxidase in human A549 cells assessed as enzyme activity at 5 µM after 24 hrs relative to untreated control. Set-up: scale not given: the % may be the effect or the level left.
Data set [2] concerns A549. The data set is described as follows: Effect on thioredoxin reductase expression in human A549 cells assessed as transcript level at 5 nM after 24 hrs by RT-qPCR analysis relative to untreated control. The format is functional. The following applies: in the assay text read “5 µM” for “5 nM”. Put shortly:
(§1)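 A549 cells are seeded at 2.5 × 10^5 per 25-cm2 well. At 40–45% confluence they are treated for 24 h with 166 or 662 μM, 158 or 315 μM, or 5 or 24 μM compound; controls receive <5% DMSO. Total RNA is DNase-treated and qRT-PCR is run in quadruplicate. Values are normalized to GAPDH and given as % of untreated control.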
(In general: Quantitative PCR measures a nucleic acid by following its amplification.)

Data set [3] relates to A549. Description: Effect on glutathione S-transferase expression in human A549 cells assessed as transcript level at 24 nM after 24 hrs by RT-qPCR analysis relative to untreated control. The settings on record: in the assay text read “24 µM” for “24 nM”. The format is functional. In short, it runs like this: as §1
For data set [4], the system named is Plasmodium falciparum. Description: Downregulation of thioredoxin peroxidase mRNA level in Plasmodium falciparum 3D7 trophozoites at 126 nM after 18 hrs by RT-qPCR analysis relative to untreated control. The format is functional. In short, it runs like this: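 P. falciparum 3D7 trophozoites are exposed to 126 nM compound for 12, 15 or 18 h, then harvested by saponin lysis at 37°C. RNA is extracted and reverse-transcribed, and transcripts are quantified by real-time PCR in quadruplicate. Analysis uses ΔΔCT with 18S rRNA as reference (LDH also checked), expressed as % of untreated control.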

Data set [5] concerns Plasmodium falciparum. Description: Upregulation of thioredoxin reductase mRNA level in Plasmodium falciparum 3D7 trophozoites at 126 nM after 12 hrs by RT-qPCR analysis relative to untreated control. It is filed as functional, organism-based. Put shortly:
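Synchronized 3D7 trophozoites in RPMI/Albumax culture at 37°C under 3% O2, 3% CO2 were exposed 12, 15 or 18 h, then harvested by 0.02% saponin lysis. RNA was reverse-transcribed and analyzed by real-time PCR in quadruplicate. Quantification used ΔΔCT with 18S rRNA reference (LDH also checked), expressed as % of untreated control.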

In data set [6] the test system is A549. The data set is described as follows: Effect on glutathione peroxidase expression in human A549 cells assessed as transcript level at 5 µM after 24 hrs by RT-qPCR analysis relative to untreated control.
The test system of data set [7] is A549. The data set is described as follows: Inhibition of glutathione S-transferase in human A549 cells assessed as enzyme activity at 24 µM after 24 hrs relative to untreated control. Set-up: scale not given: the % may be the effect or the level left.
Data set [8] deals with Plasmodium berghei. The data set is described as follows: Antimalarial activity against Plasmodium berghei infected in mouse assessed as reduction in parasite load at 10 mg/kg for 4 days treated postinfection measured on day 9. On the set-up: scale not given: the % may be the effect or the level left. The format is functional. In short, it runs like this:
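Murine P. berghei model; compound given subcutaneously at 10 mg/kg for 4 days postinfection; parasitemia compared with untreated controls (n = 13 per group) on days 4, 7 and 9; significance by Fisher's exact test.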

Data set [9] concerns A549. The data set is described as follows: Inhibition of glutathione peroxidase in human A549 cells assessed as enzyme activity at 24 µM after 24 hrs relative to untreated control. Set-up: scale not given: the % may be the effect or the level left.
Data set [10] is described as follows: Cytotoxicity against human A549 cells assessed as reduction in viable cells at 60 uM by Trypan blue assay. The following applies: read-out: INH. It is filed as cell-based. In short, it runs like this: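 A549 cells are grown in DMEM with 10% FCS at 37°C and 5% CO2, and treated for 24 h. They are washed in cold PBS and trypsinized. Viable and nonviable cells are counted by trypan blue exclusion on a hemocytometer.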

Data set [11] has as its system A549. The data set is described as follows: Inhibition of glutathione peroxidase in human A549 cells assessed as enzyme activity at 166 µM after 24 hrs relative to untreated control. On the set-up: scale not given: the % may be the effect or the level left.
For data set [12], the system named is A549. The data set is described as follows: Inhibition of glutathione S-transferase in human A549 cells assessed as enzyme activity at 662 µM after 24 hrs relative to untreated control. On the set-up: scale not given: the % may be the effect or the level left.
Data set [13] concerns Plasmodium falciparum. The data set is described as follows: Antiplasmodial activity against chloroquine-resistant Plasmodium falciparum K1 in presence of methylene blue. The format is functional.
Data set [14] has as its system A549. The data set is described as follows: Effect on glutathione peroxidase expression in human A549 cells assessed as transcript level at 166 nM after 24 hrs by RT-qPCR analysis relative to untreated control. The following applies: in the assay text read “166 µM” for “166 nM”. It is filed as functional. Put shortly:
as §1

In data set [15] the test system is Plasmodium falciparum. Description: Antiplasmodial activity against chloroquine-resistant Plasmodium falciparum K1 in presence of mefloquine. The format is functional.
Data set [16] relates to A549. Description: Effect on glutathione reductase expression in human A549 cells assessed as transcript level at 315 nM after 24 hrs by RT-qPCR analysis relative to untreated control. The format is functional. The following applies: in the assay text read “315 µM” for “315 nM”. In short, it runs like this: as §1
Data set [17] has as its system A549. Description: Effect on glutathione reductase expression in human A549 cells assessed as transcript level at 158 nM after 24 hrs by RT-qPCR analysis relative to untreated control. The format is functional. The settings on record: in the assay text read “158 µM” for “158 nM”. Put shortly: as §1
For data set [18], the system named is A549. Description: Inhibition of glutathione peroxidase in human A549 cells assessed as enzyme activity at 315 µM after 24 hrs relative to untreated control. On the set-up: scale not given: the % may be the effect or the level left.
The test system of data set [19] is A549. The data set is described as follows: Inhibition of glutathione peroxidase in human A549 cells assessed as enzyme activity at 158 µM after 24 hrs relative to untreated control. On the set-up: scale not given: the % may be the effect or the level left.
Data set [20] relates to A549. The data set is described as follows: Effect on glutathione S-transferase expression in human A549 cells assessed as transcript level at 315 nM after 24 hrs by RT-qPCR analysis relative to untreated control. It is filed as functional. The following applies: in the assay text read “315 µM” for “315 nM”. In short, it runs like this: as §1

For `O=c1oc2c(O)c(O)c(O)c3c(=O)oc4c(O)c(O)c(O)c1c4c23` [CORULEOELLAGIC ACID], the Activity in data set [1] is 85%; in [2], 76%; in data set [3], 84%; in [4] it was 19%; in [6], 51%; in data set [7], 106%. The results for the Activity in data set [8] and in data set [9] were 50% and 78%, respectively. In addition, the result in data set [5] was inactive. For the same compound, in data set [10], the cytotoxicity at 60 µM was determined as 50%.

Regarding `O=c1oc2c(O)c(O)cc3c(=O)oc4c(O)c(O)cc1c4c23` [ELLAGIC ACID], the Activity in data set [11] was 86%; in data set [12], 101%; in [14], 109%. The FIC50 in data set [13] and in data set [15] was 1 in each case.

With `O=c1oc2c(O)c(O)c(O)c3c(=O)oc4c(O)c(O)cc1c4c23` [FLAVELLAGIC ACID], the Activity in data set [16] came out at 70%; in data set [17], 105%; in [18] it was 112%; in data set [19], 122%; in data set [20] it was 164%.
